≈ marks a conversion by molar mass, not a printed value.
Columns and labels:
[1] = tested on: Escherichia coli; test: Antibacterial activity against Escherichia coli isolate 54 by broth microdilution method; type: functional
Procedure, shortened: (§1)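 Tigecycline MICs by broth microdilution per CLSI guidelines, run in triplicate. Mueller-Hinton broth was prepared fresh less than 12 h before testing.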

[2] = tested on: Escherichia coli; test: Antibacterial activity against Escherichia coli isolate 120 by broth microdilution method; type: functional; procedure, shortened: as §1
[3] = tested on: Escherichia coli; test: Antibacterial activity against extended-spectrum beta-lactamase producing Escherichia coli isolate 315 by broth microdilution method; type: functional; procedure, shortened: as §1
[4] = tested on: Escherichia coli; test: Antibacterial activity against extended-spectrum beta-lactamase producing Escherichia coli isolate 321 by broth microdilution method; type: functional; procedure, shortened: as §1
[5] = tested on: Escherichia coli; test: Antibacterial activity against extended-spectrum beta-lactamase producing Escherichia coli isolate 322 by broth microdilution method; type: functional; procedure, shortened: as §1
[6] = tested on: Klebsiella pneumoniae; test: Antibacterial activity against Klebsiella pneumoniae isolate 134 by broth microdilution method; type: functional; procedure, shortened: as §1
[7] = tested on: Klebsiella pneumoniae; test: Antibacterial activity against Klebsiella pneumoniae isolate 135 by broth microdilution method; type: functional; procedure, shortened: as §1
[8] = tested on: Klebsiella pneumoniae; test: Antibacterial activity against extended-spectrum beta-lactamase producing Klebsiella pneumoniae isolate 255 by broth microdilution method; type: functional; procedure, shortened: as §1
[9] = tested on: Klebsiella pneumoniae; test: Antibacterial activity against extended-spectrum beta-lactamase producing Klebsiella pneumoniae isolate 266 by broth microdilution method; type: functional; procedure, shortened: as §1
[10] = tested on: Klebsiella pneumoniae; test: Antibacterial activity against extended-spectrum beta-lactamase producing Klebsiella pneumoniae isolate 320 by broth microdilution method; type: functional; procedure, shortened: as §1
[11] = tested on: Klebsiella pneumoniae; test: Antibacterial activity against carbapenemase producing Klebsiella pneumoniae isolate 321 by broth microdilution method; type: functional; procedure, shortened: as §1
[12] = Ratio of fAUC to MIC in Escherichia coli isolate 54-infected ICR mouse at 80% maximal effective concentration; type: functional
Procedure, shortened: (§2)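 EI50, EI80 and the static exposure were read from fitted curves. Free AUC came from earlier mouse PK using concentration-dependent protein binding set at Cmax. MICs were run in triplicate by CLSI broth microdilution in Mueller-Hinton broth prepared <12 h before testing, or by Etest.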

[13] = Half life in ICR mouse at 50 mg/kg, sc; type: ADME, organism-based; set-up: dose 50 mg/kg, route subcutaneous; conditions: in vivo
[14] = Ratio of fAUC to MIC in Escherichia coli isolate 120-infected ICR mouse at 80% maximal effective concentration; type: functional; procedure, shortened: as §2
[15] = Ratio of fAUC to MIC in extended-spectrum beta-lactamase producing Escherichia coli isolate 315-infected ICR mouse at 80% maximal effective concentration; type: functional; procedure, shortened: as §2
[16] = Ratio of fAUC to MIC in extended-spectrum beta-lactamase producing Escherichia coli isolate 321-infected ICR mouse at 80% maximal effective concentration; type: functional; procedure, shortened: as §2
[17] = Ratio of fAUC to MIC in extended-spectrum beta-lactamase producing Escherichia coli isolate 322-infected ICR mouse at 80% maximal effective concentration; type: functional; procedure, shortened: as §2
[18] = Ratio of fAUC to MIC in Klebsiella pneumoniae isolate 134-infected ICR mouse at 80% maximal effective concentration; type: functional; procedure, shortened: as §2
[19] = Ratio of fAUC to MIC in Klebsiella pneumoniae isolate 135-infected ICR mouse at 80% maximal effective concentration; type: functional; procedure, shortened: as §2
[20] = Ratio of fAUC to MIC in extended-spectrum beta-lactamase producing Klebsiella pneumoniae isolate 255-infected ICR mouse at 80% maximal effective concentration; type: functional; procedure, shortened: as §2
[21] = Ratio of fAUC to MIC in extended-spectrum beta-lactamase producing Klebsiella pneumoniae isolate 266-infected ICR mouse at 80% maximal effective concentration; type: functional; procedure, shortened: as §2
[22] = Ratio of fAUC to MIC in extended-spectrum beta-lactamase producing Klebsiella pneumoniae isolate 320-infected ICR mouse at 80% maximal effective concentration; type: functional; procedure, shortened: as §2
[23] = Ratio of fAUC to MIC in carbapenemase producing Klebsiella pneumoniae isolate 321-infected ICR mouse at 80% maximal effective concentration; type: functional; procedure, shortened: as §2
[24] = Ratio of fAUC to MIC in Escherichia coli isolate 54-infected ICR mouse at 50% maximal effective concentration; type: functional; procedure, shortened: as §2
[25] = Ratio of fAUC to MIC in Escherichia coli isolate 120-infected ICR mouse at 50% maximal effective concentration; type: functional; procedure, shortened: as §2
[26] = Ratio of fAUC to MIC in extended-spectrum beta-lactamase producing Escherichia coli isolate 315-infected ICR mouse at 50% maximal effective concentration; type: functional; procedure, shortened: as §2
[27] = Ratio of fAUC to MIC in extended-spectrum beta-lactamase producing Escherichia coli isolate 321-infected ICR mouse at 50% maximal effective concentration; type: functional; procedure, shortened: as §2
[28] = Ratio of fAUC to MIC in extended-spectrum beta-lactamase producing Escherichia coli isolate 322-infected ICR mouse at 50% maximal effective concentration; type: functional; procedure, shortened: as §2
[29] = Ratio of fAUC to MIC in Klebsiella pneumoniae isolate 134-infected ICR mouse at 50% maximal effective concentration; type: functional; procedure, shortened: as §2

In the case of `CN(C)c1cc(NC(=O)CNC(C)(C)C)c(O)c2c1C[C@H]1C[C@H]3[C@H](N(C)C)C(O)=C(C(N)=O)C(=O)[C@@]3(O)C(O)=C1C2=O` [TIGECYCLINE], the MIC [1] is reported as 0.25 µg/mL (≈ 0.427 µM), the MIC [2] is reported as 0.125 µg/mL (≈ 0.213 µM) and the MIC [3] is reported as 0.5 µg/mL (≈ 0.854 µM). It also gave an MIC [4] of 0.25 µg/mL (≈ 0.427 µM), an MIC [5] of 0.25 µg/mL (≈ 0.427 µM) and an MIC [6] of 0.5 µg/mL (≈ 0.854 µM). The MIC [7] was 0.5 µg/mL (≈ 0.854 µM), the MIC [8] was 2 µg/mL (≈ 3.41 µM) and the MIC [9] was 0.5 µg/mL (≈ 0.854 µM). For the same molecule, the MIC [10] was 2 µg/mL (≈ 3.41 µM), the MIC [11] was 0.5 µg/mL (≈ 0.854 µM) and the fAUC/MIC [12] was 7.7. For the same molecule, the half-life [13] was 9.9 h, the fAUC/MIC [14] was 7.3 and the fAUC/MIC [15] was 4.46. The fAUC/MIC [16] was 9.07, the fAUC/MIC [17] was 10.6 and the fAUC/MIC [18] was 10. It also gave a fAUC/MIC [19] of 7.78, a fAUC/MIC [20] of 4.81 and a fAUC/MIC [21] of 7.15. It also gave a fAUC/MIC [22] of 3.27, a fAUC/MIC [23] of 7.48 and a fAUC/MIC [24] of 5.19. It also gave a fAUC/MIC [25] of 3.7, a fAUC/MIC [26] of 3.71 and a fAUC/MIC [27] of 6.4. The fAUC/MIC [28] was 6.27 and the fAUC/MIC [29] was 5.91.
